Measured values reported in ChEMBL document CHEMBL4017487, “Design and Synthesis of γ- and δ-Lactam M1 Positive Allosteric Modulators (PAMs): Convulsion and Cholinergic Toxicity of an M1-Selective PAM with Weak Agonist Activity” (J Med Chem, 2017).

Key:
[1] = target: T1, Muscarinic acetylcholine receptor M2 (Homo sapiens, UniProt P08172); experiment: Agonist activity at human muscarinic acetylcholine receptor M2 expressed in CHO cells assessed as increase in cAMP accumulation after 2 hrs by cAMP-Glo assay; type: cell-based
T1 sequence (P08172 whole entry): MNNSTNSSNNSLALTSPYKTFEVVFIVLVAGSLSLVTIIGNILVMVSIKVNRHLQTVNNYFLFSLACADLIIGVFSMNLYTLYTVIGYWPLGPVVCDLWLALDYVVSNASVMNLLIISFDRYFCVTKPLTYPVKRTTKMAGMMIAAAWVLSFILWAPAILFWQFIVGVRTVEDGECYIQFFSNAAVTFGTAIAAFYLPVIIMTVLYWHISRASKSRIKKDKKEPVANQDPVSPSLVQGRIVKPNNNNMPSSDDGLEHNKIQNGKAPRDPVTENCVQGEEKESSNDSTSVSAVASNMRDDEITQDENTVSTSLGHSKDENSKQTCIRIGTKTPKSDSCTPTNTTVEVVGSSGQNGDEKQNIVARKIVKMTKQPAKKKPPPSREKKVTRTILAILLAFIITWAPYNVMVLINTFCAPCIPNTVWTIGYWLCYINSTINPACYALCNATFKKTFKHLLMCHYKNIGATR
Procedure, shortened: (§1)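 Recombinant functional human M2–M5 assays, each run in agonist and PAM modes at concentrations up to 10 μM.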

[2] = tested on: Brain; experiment: Unbound brain concentration in amphetamine-induced hyperlocomotion C57BL/6 mouse at 3.2 mg/kg, sc measured after 1 hr by LC-MS/MS analysis; type: ADME, organism-based; conditions: in vivo
Procedure, shortened: (§2)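 Satellite group of C57BL/6 mice from the amphetamine-stimulated locomotor study, N = 2/dose at 0.32, 1 and 3.2 mg/kg. Dosed sc as a solution in 10/90 Cremophor/water. Unbound plasma and brain concentrations measured at T = 1 h.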

[3] = tested on: Brain; experiment: Unbound brain concentration in amphetamine-induced hyperlocomotion C57BL/6 mouse at 1 mg/kg, sc measured after 1 hr by LC-MS/MS analysis; type: ADME, organism-based; conditions: in vivo; procedure, shortened: as §2
[4] = tested on: Plasma; experiment: Unbound plasma concentration in amphetamine-induced hyperlocomotion C57BL/6 mouse at 3.2 mg/kg, sc measured after 1 hr by LC-MS/MS analysis; type: ADME, organism-based; conditions: in vivo; procedure, shortened: as §2
[5] = target: T2, Muscarinic acetylcholine receptor M1 (Homo sapiens, UniProt P11229); experiment: (§3) Positive allosteric modulation of human muscarinic acetylcholine receptor M1 expressed in CHO cells assessed as increase in acetylcholine-induced calcium mobilization preincubated for 10 mins followed by acetylcholine addition by Fluo-8-AM dye based FLIPR assay; type: ADME, cell-based
T2 sequence (P11229 whole entry): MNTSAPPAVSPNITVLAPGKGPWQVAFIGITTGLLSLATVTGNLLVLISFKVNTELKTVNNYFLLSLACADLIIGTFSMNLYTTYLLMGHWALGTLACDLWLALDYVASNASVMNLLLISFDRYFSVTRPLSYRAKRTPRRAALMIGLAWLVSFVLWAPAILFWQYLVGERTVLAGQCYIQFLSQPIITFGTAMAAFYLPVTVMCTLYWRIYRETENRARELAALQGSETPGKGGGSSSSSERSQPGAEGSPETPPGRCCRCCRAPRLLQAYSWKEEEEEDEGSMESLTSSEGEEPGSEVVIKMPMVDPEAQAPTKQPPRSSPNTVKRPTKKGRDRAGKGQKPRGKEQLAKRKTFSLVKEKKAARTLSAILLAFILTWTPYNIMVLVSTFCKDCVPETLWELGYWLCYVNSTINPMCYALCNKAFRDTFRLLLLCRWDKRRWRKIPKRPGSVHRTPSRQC
Procedure, shortened: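 M1 potentiation (PAM) format: calcium mobilization read on a FLIPR plate reader with an EC20 concentration of ACh present. EC50 is the geometric mean of at least three experiments.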

[6] = tested on: Canis familiaris; experiment: Cholinergic toxicity in dog assessed as salivation at 15 mg/kg, po administered as single dose using spray dried dispersion formulation after 1 hr; type: organism-based, Canis lupus familiaris; conditions: in vivo
Procedure, shortened: (§4)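 Dog single oral dose escalation: 1/sex at 5 mg/kg for each formulation; 1 female at 15 mg/kg. Spray-dried dispersion: 23% drug loading with 0.5% methylcellulose and 100 mM citrate buffer. Clinical signs timed in approximate hours postdose; unbound plasma Cmax.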

[7] = Half life in rat at 2 mg/kg, po administered as single dose; type: ADME, organism-based; conditions: in vivo
Procedure, shortened: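 Rat, single oral dose of 2 mg/kg given as a suspension in 0.5% methylcellulose. Half-life taken after the oral dose.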

[8] = target: T3, Muscarinic acetylcholine receptor M4 (Homo sapiens, UniProt P08173); experiment: Agonist activity at human muscarinic acetylcholine receptor M4 expressed in CHO cells assessed as increase in cAMP accumulation after 2 hrs by cAMP-Glo assay; type: cell-based; procedure, shortened: as §1
T3 sequence (P08173 whole entry): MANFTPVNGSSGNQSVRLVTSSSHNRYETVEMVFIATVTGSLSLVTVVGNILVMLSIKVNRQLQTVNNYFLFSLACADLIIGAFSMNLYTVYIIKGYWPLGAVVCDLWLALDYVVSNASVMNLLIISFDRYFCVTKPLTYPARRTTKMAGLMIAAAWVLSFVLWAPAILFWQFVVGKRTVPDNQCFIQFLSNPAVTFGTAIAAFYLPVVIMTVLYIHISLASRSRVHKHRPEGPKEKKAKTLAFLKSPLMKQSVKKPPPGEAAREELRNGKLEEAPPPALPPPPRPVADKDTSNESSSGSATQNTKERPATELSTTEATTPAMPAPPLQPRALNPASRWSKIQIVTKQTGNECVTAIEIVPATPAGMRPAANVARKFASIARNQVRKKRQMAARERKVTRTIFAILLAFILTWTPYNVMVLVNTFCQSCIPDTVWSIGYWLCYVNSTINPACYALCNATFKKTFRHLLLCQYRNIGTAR

[9] = Ratio of unbound AUC in rat brain to plasma at 2 mg/kg, po or 0.5 mg/kg, iv administered as single bolus dose; type: ADME, organism-based
[10] = tested on: Canis familiaris; experiment: Toxicity in dog assessed as ataxia at 15 mg/kg, po administered as single dose using spray dried dispersion formulation after 0.8 hrs; type: organism-based, Canis lupus familiaris; conditions: in vivo; procedure, shortened: as §4
[11] = tested on: Canis familiaris; experiment: Unbound Cmax in dog plasma at 5 mg/kg, po administered as single dose using hydroxypropyl cellulose/docusate sodium formulation; type: ADME, organism-based, Canis lupus familiaris; conditions: in vivo
Procedure, shortened: (§5)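 Dogs given a single oral 5 mg/kg dose as a nanosuspension (hydroxypropyl cellulose SL, 0.05% docusate sodium in purified water), 1/sex. Unbound plasma Cmax and AUC determined, with clinical signs monitored at approximate hours postdose.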

[12] = tested on: Canis familiaris; experiment: Unbound AUC (0 to 24 hrs) in dog plasma at 5 mg/kg, po administered as single dose using hydroxypropyl cellulose/docusate sodium formulation; type: ADME, organism-based, Canis lupus familiaris; conditions: in vivo; procedure, shortened: as §5
[13] = target: T2, Muscarinic acetylcholine receptor M1; experiment: Agonist activity at human muscarinic acetylcholine receptor M1 expressed in CHO cells assessed as increase in calcium mobilization at 13 uM incubated for 10 mins by Fluo-8-AM dye based FLIPR assay relative to control; type: cell-based; conditions: read-out: %max
[14] = tested on: Rattus norvegicus; experiment: Unbound Cmax in rat plasma at 15 mg/kg, po administered as single dose; type: ADME, organism-based; conditions: in vivo
[15] = target: T2, Muscarinic acetylcholine receptor M1; experiment: as §3, with “mobilization by measuring functional co-operativity with acetylcholine” for “mobilization”; type: ADME, cell-based
Procedure, shortened: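 In FLIPR calcium-mobilization data, ACh concentration–response curves with and without test compound were fitted with the Black/Leff operational model. α gives the change in receptor affinity for ACh, and β gives the change in efficacy, the functional cooperativity.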

Compound: Cc1cc2c(cc1Cc1ccc(-c3cocn3)cc1)C(=O)N([C@H]1CCOC[C@@H]1O)C2
- EC50 [1]: > 10 µM
- Drug uptake(free) [2]: 32 nM
- Drug uptake(free) [3]: 14 nM
- Cp(f) [4]: 130 nM
- EC50 [5]: 0.047 µM
- Activity [6]: Toxic
- half-life [7]: 6.7 h
- EC50 [8]: > 10 µM
- Kp uu [9]: 0.2
- Activity [10]: Toxic
- fCmax [11]: 303 nM
- fAUC [12]: 3.37 µM·h
- Emax at 13 µM [13]: 23%
- fCmax [14]: 1507 nM
- log(activity) [15]: 2.3
